In general, inhibition refers to the change of the read-out against control, counted positive when it falls. One may read the IC50 as the concentration that gives 50% inhibition. A low value points to inhibition by little substance. As a reminder, the Ki is a measure of affinity in units of concentration, obtained from inhibition or displacement.

Data set [1] is described as follows: Inhibition of ImiS (unknown origin) expressed in Escherichia coli BL21(DE3) at 100 uM using imipenem as substrate preincubated for 3 to 60 mins followed by substrate addition by UV-Visible spectrophotometric method relative to control. Particulars: TDE = time-dependent effect. The procedure, abridged:
(§1)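 Purified enzyme preincubated with 100 μM inhibitor in its enzyme-specific buffer, then substrate added: 50 μM cefazolin for IMP-1 and L1, 40 μM imipenem for ImiS. Hydrolysis followed by UV-vis spectrophotometry. Preincubation times of 3–60 min were tested. % inhibition = activity without inhibitor (100%) minus residual activity.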

A short description of data set [2]: Inhibition of L1 (unknown origin) expressed in Escherichia coli BL21(DE3) using cefazolin as substrate by ITC. Summed up:
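Isothermal titration calorimetry at 25 °C with 5 nM L1, 160 μM cefazolin and inhibitor at 0–100 μM; hydrolysis progress monitored as heat flow. Rates from runs at different substrate concentrations plotted against substrate concentration at 0, 50 and 100 μM inhibitor.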
In general terms: In ITC the heat of successive injections is recorded.

Data set [3] can be described thus: Inhibition of L1 (unknown origin) expressed in Escherichia coli BL21(DE3) at 100 uM using cefazolin as substrate preincubated for 30 mins followed by substrate addition by UV-Visible spectrophotometric method relative to control. Summed up: as §1
Data set [4] concerns Escherichia coli. Kind of data set: Growth inhibition of Escherichia coli DH10B harboring pBC SK(+)-L1 at 1024 ug/ml after 12 hrs macrodilution broth method. Further details: species or system K-12 substr. DH10B. The procedure, abridged: (§2)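 Cefazolin MIC determined for E. coli DH10B carrying pBC SK(+)-L1 and for E. coli not expressing L1, with and without compound.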
Data set [5] in a line: Inhibition of IMP1 (unknown origin) expressed in Escherichia coli BL21(DE3) at 100 uM using cefazolin as substrate preincubated for 3 to 60 mins followed by substrate addition by UV-Visible spectrophotometric method. Particulars: TDE = time-dependent effect. Summed up:
as §1

A short description of data set [6]: Inhibition of IMP1 (unknown origin) expressed in Escherichia coli BL21(DE3) at 100 uM using cefazolin as substrate preincubated for 30 mins followed by substrate addition by UV-Visible spectrophotometric method relative to control. The procedure, abridged: as §1
Data set [7] deals with L929. Kind of data set: Cytotoxicity against mouse L929 cells assessed as reduction in cell viability up to 400 uM after 48 hrs by CCK assay. In kind it is cell-based. The settings on record: l929, 48 h. Summed up:
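L-929 mouse fibroblasts exposed to compound at 12.5, 25, 50, 100, 200 and 400 μM working concentrations; cell viability measured.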

Data set [8] is described as follows: Inhibition of L1 (unknown origin) expressed in Escherichia coli DH10B harboring pBC SK(+)-L1 assessed as potentiation of cefazolin-induced antibacterial activity by measuring cefazolin MIC at 1024 ug/ml after 12 hrs macrodilution broth method. Summed up: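 Cefazolin MICs were read for E. coli DH10B carrying pBC SK(+)-L1 across a series of inhibitor concentrations. Cefazolin alone (no inhibitor) on the same strain served as the reference MIC. E. coli not expressing L1 was tested alongside as the susceptible comparator.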

Data set [9] in a line: Inhibition of L1 (unknown origin) expressed in Escherichia coli BL21(DE3) at 100 uM using cefazolin as substrate preincubated for 3 to 60 mins followed by substrate addition by UV-Visible spectrophotometric method relative to control. Particulars: TDE = time-dependent effect. Summed up: as §1
The nature of data set [10]: Chemical stability in pH 9 Tris buffer after 4 days by UV-Visible spectral analysis. In kind it is physicochemical. Particulars: pH 9, 96 h. The procedure, abridged: (§3)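 Compounds incubated in aqueous solution at pH 5.0, 7.0 and 9.0 for 4 days; stability followed by UV-vis spectra.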
The subject of data set [11] is Escherichia coli. Put plainly: Growth inhibition of Escherichia coli DH10B at 1024 ug/ml after 12 hrs macrodilution broth method. Also on record: species or system K-12 substr. DH10B. Summed up:
as §2

Data set [12] can be described thus: Chemical stability in pH 5 Tris buffer after 4 days by UV-Visible spectral analysis. Particulars: pH 5, 96 h. Type of data set: physicochemical. The procedure, abridged:
as §3

Data set [13] is described as follows: Inhibition of ImiS (unknown origin) expressed in Escherichia coli BL21(DE3) at 100 uM using imipenem as substrate preincubated for 30 mins followed by substrate addition by UV-Visible spectrophotometric method relative to control. Summed up: as §1
A short description of data set [14]: Chemical stability in pH 7 Tris buffer after 4 days by UV-Visible spectral analysis. In kind it is physicochemical. The settings on record: pH 7, 96 h. The procedure, abridged: as §3
The nature of data set [15]: Inhibition of L1 (unknown origin) expressed in Escherichia coli BL21(DE3) using cefazolin as substrate preincubated for 30 mins followed by substrate addition by UV-Visible spectrophotometric method. Summed up:
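L1 IC50 measured in 30 mM Tris, pH 8.5, with cefazolin as substrate and inhibitor at 0.1–20 μM. Run in triplicate; mean ± SD reported.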

Data set [16] is described as follows: Mixed-type inhibition of L1 (unknown origin) expressed in Escherichia coli BL21(DE3) using varying levels of cefazolin as substrate preincubated for 30 mins followed by substrate addition by Michaelis-Menten plot analysis.

Structures are written as SMILES.

As for `Cc1ccc(NC(=O)CSCC(=O)[O-])cc1.[K+]`, the inhibition entry was “Tde” in [1]; “Dose-dependent effect” in [2]; 97% in data set [3]; “Tde” in data set [5]; 37% in data set [6]; “Tde” in data set [9]. Also, the inhibition in data set [13] is 52%; in [15] it was “Dose-dependent effect”. Besides, the “growth inhibition (GI)” value in data set [4] and in data set [11] was “Non-Toxic” each time. For the same compound, in data set [7], the Activity result was “Non-Toxic”. Further, the MIC in data set [8] stood at 16 µg/mL. Further, the Stability result in [10], in data set [12] and in [14] was “Stable” in each case. In [15], inhibition was half-maximal at 410 nM (IC50).

As to `O=C([O-])CSCC(=O)Nc1cccc(Cl)c1.[K+]`, the inhibition result in [1] was “Tde”; in [3] it was 79%; in [5], “Tde”; in [6], 48%; in data set [9], “Tde”; in data set [13], 34%. The “growth inhibition (GI)” value in [4] and in [11] was “Non-Toxic” throughout. In addition, the Ki in [16] worked out at 31800 nM. The MIC in data set [8] worked out at 16 µg/mL. Further, the IC50 in [15] is 2010 nM.

For the compound `CCc1ccccc1NC(=O)CSCC(=O)[O-].[K+]`, the inhibition result in [1] is “Tde”; in [3], 92%; in data set [5], “Tde”; in data set [6], 80%; in data set [9] it was “Tde”; in data set [13] it was 21%. Besides, the “growth inhibition (GI)” value in [4] and in [11] was “Non-Toxic” each time. In [16], the Ki was determined as 3700 nM. Besides, the MIC in data set [8] amounted to 16 µg/mL. Also, in [15], the IC50 stood at 590 nM.

As to `O=C([O-])CSCC(=O)Nc1ccccc1Cl.[K+]`, the inhibition entry is “Tde” in [1]; 80% in data set [3]; “Tde” in data set [5]; 53% in data set [6]; “Tde” in [9]; 39% in [13]. Also, the “growth inhibition (GI)” value in data set [4] and in [11] was “Non-Toxic” in each case. In data set [8], the MIC came out at 16 µg/mL. In addition, the Stability entry in data set [10], in data set [12] and in data set [14] was “Unstable” in each case. The compound further gave an IC50 in data set [15] of 1040 nM.

The values are drawn from ChEMBL document CHEMBL3994675, “Carbamylmethyl Mercaptoacetate Thioether: A Novel Scaffold for the Development of L1 Metallo-β-lactamase Inhibitors” (ACS Med Chem Lett, 2017).
